For five molecules, activity, IC50 and Activity results are on record in ChEMBL document CHEMBL2074042, “beta-lactam antibiotics as substrates for OCTN2, an organic cation/carnitine transporter” (J Biol Chem, 2000).

Format in all cases: functional, cell-based
In series [1] the target is T1, OCTN2 (organic cation/carnitine transporter 2) (Rattus norvegicus, UniProt O70594).
T1 sequence (O70594 whole entry): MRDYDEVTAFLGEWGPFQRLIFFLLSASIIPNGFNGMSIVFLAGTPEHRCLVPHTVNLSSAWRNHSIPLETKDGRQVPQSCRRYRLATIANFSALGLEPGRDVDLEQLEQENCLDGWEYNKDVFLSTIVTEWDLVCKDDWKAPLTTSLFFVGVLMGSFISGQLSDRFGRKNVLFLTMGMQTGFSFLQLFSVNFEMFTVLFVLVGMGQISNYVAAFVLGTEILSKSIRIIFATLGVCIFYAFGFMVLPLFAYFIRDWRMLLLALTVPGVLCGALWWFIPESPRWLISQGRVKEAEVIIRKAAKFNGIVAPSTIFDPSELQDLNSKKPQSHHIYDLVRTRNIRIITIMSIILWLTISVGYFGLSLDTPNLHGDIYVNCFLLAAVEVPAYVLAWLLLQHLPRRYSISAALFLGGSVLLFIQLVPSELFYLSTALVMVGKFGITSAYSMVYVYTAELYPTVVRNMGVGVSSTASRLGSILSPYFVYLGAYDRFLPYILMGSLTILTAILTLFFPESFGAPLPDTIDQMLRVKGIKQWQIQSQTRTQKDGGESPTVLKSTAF
The series can be described thus: TP_TRANSPORTER: inhibition of Carnitine uptake (Carnitine: 0.02 uM, Cefepime: 2500 uM) in OCTN2-expressing HeLa cells. Further details: scale not given: the % may be the effect or the level left. The conditions noted are these: human, probe carnitine (0.02 uM), read-out: Activity. Summed up: (§1)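 HeLa cells expressed human or rat OCTN2 cDNA by vaccinia virus/T7 system. [3H]carnitine (20 nM) uptake for 30 min at room temperature in Na+-containing Hepes/Tris buffer, pH 7.5, with β-lactam at 2.5 mM. Lysate radioactivity counted. Endogenous activity from vector-only cells subtracted. Four measurements from two transfections.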

Series [2] addresses T2, Organic cation/carnitine transporter 2 (Homo sapiens, UniProt O76082).
T2 sequence (O76082 whole entry): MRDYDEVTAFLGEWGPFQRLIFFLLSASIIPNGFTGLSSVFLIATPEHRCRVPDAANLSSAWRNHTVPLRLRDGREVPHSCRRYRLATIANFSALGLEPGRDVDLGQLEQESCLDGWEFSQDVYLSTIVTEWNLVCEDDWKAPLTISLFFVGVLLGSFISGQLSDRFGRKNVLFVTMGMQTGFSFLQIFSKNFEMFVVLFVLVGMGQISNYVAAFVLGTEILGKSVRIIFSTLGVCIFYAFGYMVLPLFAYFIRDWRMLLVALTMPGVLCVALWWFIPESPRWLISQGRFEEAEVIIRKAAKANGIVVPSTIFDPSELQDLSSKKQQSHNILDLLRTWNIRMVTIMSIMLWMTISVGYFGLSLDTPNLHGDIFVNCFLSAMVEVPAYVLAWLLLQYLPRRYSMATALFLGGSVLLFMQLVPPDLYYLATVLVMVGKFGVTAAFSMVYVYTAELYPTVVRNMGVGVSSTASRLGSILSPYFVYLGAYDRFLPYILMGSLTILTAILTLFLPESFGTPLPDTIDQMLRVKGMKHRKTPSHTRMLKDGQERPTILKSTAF
Put plainly: TP_TRANSPORTER: inhibition of Carnitine uptake (Carnitine: 0.02 uM) in OCTN2-expressing HeLa cells.

The target in series [3] is T3, Solute carrier family 15 member 1 (Homo sapiens) (UniProt P46059).
T3 sequence (whole entry): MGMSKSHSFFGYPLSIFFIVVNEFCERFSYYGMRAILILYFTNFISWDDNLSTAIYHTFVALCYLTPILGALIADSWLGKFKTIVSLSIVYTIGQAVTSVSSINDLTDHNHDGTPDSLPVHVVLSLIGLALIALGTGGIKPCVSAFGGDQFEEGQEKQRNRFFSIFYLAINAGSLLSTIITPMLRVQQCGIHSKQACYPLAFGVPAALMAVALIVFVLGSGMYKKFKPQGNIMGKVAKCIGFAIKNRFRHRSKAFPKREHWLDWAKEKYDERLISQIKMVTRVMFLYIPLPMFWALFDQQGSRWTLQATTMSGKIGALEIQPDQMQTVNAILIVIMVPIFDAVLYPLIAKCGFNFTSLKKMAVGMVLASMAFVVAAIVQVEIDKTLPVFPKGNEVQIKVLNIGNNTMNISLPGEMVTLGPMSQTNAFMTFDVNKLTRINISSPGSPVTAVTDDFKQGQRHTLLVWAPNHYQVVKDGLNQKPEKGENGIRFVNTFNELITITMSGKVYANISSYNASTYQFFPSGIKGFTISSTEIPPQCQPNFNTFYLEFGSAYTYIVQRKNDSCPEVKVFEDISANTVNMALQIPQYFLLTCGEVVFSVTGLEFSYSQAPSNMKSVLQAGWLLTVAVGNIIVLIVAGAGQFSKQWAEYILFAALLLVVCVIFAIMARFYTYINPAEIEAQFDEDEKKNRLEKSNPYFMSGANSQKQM
Put plainly: TP_TRANSPORTER: inhibition of Gly-Sar uptake (Gly-Sar: 50 uM, Cefepime: 2500uM) in PEPT1-expressing HeLa cells. The method in brief:
(§2)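 HeLa cells expressing human PEPT1 cDNA. [14C]glycylsarcosine (50 μM) uptake for 5 min in Mes/Tris buffer, pH 6.0, giving an H+ gradient, with test compound at 2.5 mM. Vector-transfected uptake subtracted. Percent of control, n=3, mean ± S.E.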

Series [4] deals with T4, Solute carrier family 15 member 2 (Rattus norvegicus) (UniProt Q63424).
T4 sequence (whole entry): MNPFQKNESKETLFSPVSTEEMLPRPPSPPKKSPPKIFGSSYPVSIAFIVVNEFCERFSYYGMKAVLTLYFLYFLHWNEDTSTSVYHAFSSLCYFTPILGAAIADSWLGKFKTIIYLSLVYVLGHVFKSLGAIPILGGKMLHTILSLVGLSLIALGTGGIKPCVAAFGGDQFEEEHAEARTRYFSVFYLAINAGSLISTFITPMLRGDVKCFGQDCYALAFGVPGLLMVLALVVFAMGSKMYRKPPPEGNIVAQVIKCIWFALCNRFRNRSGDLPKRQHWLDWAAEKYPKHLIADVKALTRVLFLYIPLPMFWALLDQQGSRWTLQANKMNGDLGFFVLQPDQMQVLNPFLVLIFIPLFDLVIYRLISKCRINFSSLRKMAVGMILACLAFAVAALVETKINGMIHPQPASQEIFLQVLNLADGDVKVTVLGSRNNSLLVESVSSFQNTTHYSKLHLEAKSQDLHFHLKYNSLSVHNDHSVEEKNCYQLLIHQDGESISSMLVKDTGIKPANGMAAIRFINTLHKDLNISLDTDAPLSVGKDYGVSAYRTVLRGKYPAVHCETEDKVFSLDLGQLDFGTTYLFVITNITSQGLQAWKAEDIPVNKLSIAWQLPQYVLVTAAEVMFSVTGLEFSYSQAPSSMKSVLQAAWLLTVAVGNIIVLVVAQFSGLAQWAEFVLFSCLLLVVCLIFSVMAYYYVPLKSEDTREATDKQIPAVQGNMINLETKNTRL
Put plainly: TP_TRANSPORTER: inhibition of Gly-Sar uptake (Gly-Sar: 25 uM, Cefepime: 2500uM) in PEPT2-expressing HeLa cells. The method in brief:
(§3)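 HeLa cells expressing rat PEPT2 cDNA. [14C]glycylsarcosine (25 μM) uptake for 5 min under an inward H+ gradient in Mes/Tris buffer, pH 6.0, with test compound at 2.5 mM. Vector-cell uptake subtracted. Results as percent of control, three independent measurements, mean ± S.E.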

The target in series [5] is T2, Organic cation/carnitine transporter 2. Put plainly: TP_TRANSPORTER: inhibition of Carnitine uptake (Carnitine: 0.02 uM, Cephalexin: 2500 uM) in OCTN2-expressing HeLa cells.
For series [6] the target is unchanged. Put plainly: TP_TRANSPORTER: inhibition of Carnitine uptake (Carnitine: 0.02 uM, Cefdinir: 2500 uM) in OCTN2-expressing HeLa cells.
For series [7] the target is unchanged. Put plainly: TP_TRANSPORTER: inhibition of Carnitine uptake (Carnitine: 0.02 uM, Cefixime: 2500 uM) in OCTN2-expressing HeLa cells.
Series [8] has as its target T1, OCTN2 (organic cation/carnitine transporter 2). Put plainly: TP_TRANSPORTER: inhibition of Carnitine uptake (Carnitine: 0.02 uM, Cefoselis: 2500 uM) in OCTN2-expressing HeLa cells. Also on record: scale not given: the % may be the effect or the level left. Particulars: human, probe carnitine (0.02 uM), read-out: Activity. Summed up: as §1
For series [9], the target named is T4, Solute carrier family 15 member 2 (Rattus norvegicus). Put plainly: TP_TRANSPORTER: inhibition of Gly-Sar uptake (Gly-Sar: 25 uM, Cefoselis: 2500uM) in PEPT2-expressing HeLa cells. Also on record: scale not given: the % may be the effect or the level left. Summed up:
as §3

Series [10] concerns the target T3, Solute carrier family 15 member 1 (Homo sapiens). The series can be described thus: TP_TRANSPORTER: inhibition of Gly-Sar uptake (Gly-Sar: 50 uM, Cefoselis: 2500uM) in PEPT1-expressing HeLa cells. Further details: scale not given: the % may be the effect or the level left. The method in brief:
as §2

For `CO/N=C(\C(=O)N[C@@H]1C(=O)N2C(C(=O)[O-])=C(C[N+]3(C)CCCC3)CS[C@H]12)c1csc(N)n1` [CEFEPIME], the activity at 2500 µM in [1] worked out at 28%. In addition, the midpoint of inhibition in [2], the IC50, lay at 1.7 mM. Further, the Activity entry in series [3] and in series [4] was “is not an inhibitor [-]” throughout.
Consider `CC1=C(C(=O)O)N2C(=O)[C@@H](NC(=O)[C@H](N)c3ccccc3)[C@H]2SC1` [CEPHALEXIN ANHYDROUS], for which the Activity result in series [5] was “is not an inhibitor [-]”.
Consider `C=CC1=C(C(=O)O)N2C(=O)[C@@H](NC(=O)/C(=N\O)c3csc(N)n3)[C@H]2SC1` [CEFDINIR], for which the Activity entry in series [6] is “is not an inhibitor [-]”.
With `C=CC1=C(C(=O)O)N2C(=O)[C@@H](NC(=O)/C(=N\OCC(=O)O)c3csc(N)n3)[C@H]2SC1` [CEFIXIME], the Activity result in series [7] was “is not an inhibitor [-]”.
For `CO/N=C(\C(=O)N[C@@H]1C(=O)N2C(C(=O)[O-])=C(C[n+]3ccc(N)n3CCO)CS[C@H]12)c1csc(N)n1` [CEFOSELIS], the half-maximal inhibitory concentration (IC50) – broadly, the point on the concentration scale where inhibition reaches its midpoint – in [2] turned out to be 6.4 mM. In series [8], the activity at 2500 µM worked out at 71%. Further, the results for the Activity in series [9] and in series [10] were 83% and 76%, respectively.
